From PubChem
hERG protect = hERG (human) protection from proarrhythmic block. Q12809. CHO-hERG, FluxOR thallium flux, dofetilide IC70 present. activation (rescue from dofetilide block), less the hit threshold, % at 10 µM. 310,000 compounds, 0.51% hits;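 active means activation above the mean of controls blocked by dofetilide plus 5 SD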;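 further: thallium influx through hERG after potassium depolarization seen as dye fluorescence rise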
Kir21 block = Kir2.1 (mouse) channel inhibition. B-score at 10 µM. 310,000 compounds, 0.85% hits. P35561. HEK293-Kir2.1, FluxOR thallium flux fluorescence; stronger effect = lower value;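 active means fluorescence ratio B-score at or below minus 3 SD of library scores, with starting-brightness B-score within 2 SD, cut at about -4.2 in these data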;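 further: channel flux triggered by added potassium and thallium sulfate stimulus; B-score of peak minus minimum fluorescence over baseline after thallium stimulus; more negative B-score means stronger Kir2.1 block with less thallium influx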
KCNK9 block = blocks the human KCNK9 two-pore domain potassium channel; HEK293 KCNK9, FluxOR thallium flux fluorescence; stronger effect = lower value; B-score at 10 µM; 310,000 compounds, 1.2% hits; AID 488922;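 active means ratio B-score over 3 SD below the library mean, with starting fluorescence within 5 SD of its mean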;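 further: negative B-score means less thallium flux so channel inhibition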
Target sequence (Q9NPC2 whole entry, looked up, the tested form may be a part): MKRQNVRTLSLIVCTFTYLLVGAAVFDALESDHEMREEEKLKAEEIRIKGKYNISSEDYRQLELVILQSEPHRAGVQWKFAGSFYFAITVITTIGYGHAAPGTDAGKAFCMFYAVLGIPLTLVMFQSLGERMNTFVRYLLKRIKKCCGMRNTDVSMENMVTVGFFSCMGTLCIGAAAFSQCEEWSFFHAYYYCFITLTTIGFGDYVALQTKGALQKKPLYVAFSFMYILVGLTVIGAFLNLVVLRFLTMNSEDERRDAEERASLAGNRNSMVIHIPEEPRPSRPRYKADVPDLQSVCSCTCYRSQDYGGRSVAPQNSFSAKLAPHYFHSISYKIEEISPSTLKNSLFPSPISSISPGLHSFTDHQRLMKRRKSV
KCNK3 block = human KCNK3 channel inhibition, primary screen; O14649; AID 602410; 340,000 compounds, 0.84% hits; CHO-KCNK3 thallium flux, FluxOR fluorescence; stronger effect = lower value; B-score at 10 µM;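 active means B-score under library mean minus 4 SD, starting fluorescence ratio at most library mean plus 5 SD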;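 further: more negative B-score means stronger inhibition of thallium flux through KCNK3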
Target sequence (O14649 whole entry, looked up): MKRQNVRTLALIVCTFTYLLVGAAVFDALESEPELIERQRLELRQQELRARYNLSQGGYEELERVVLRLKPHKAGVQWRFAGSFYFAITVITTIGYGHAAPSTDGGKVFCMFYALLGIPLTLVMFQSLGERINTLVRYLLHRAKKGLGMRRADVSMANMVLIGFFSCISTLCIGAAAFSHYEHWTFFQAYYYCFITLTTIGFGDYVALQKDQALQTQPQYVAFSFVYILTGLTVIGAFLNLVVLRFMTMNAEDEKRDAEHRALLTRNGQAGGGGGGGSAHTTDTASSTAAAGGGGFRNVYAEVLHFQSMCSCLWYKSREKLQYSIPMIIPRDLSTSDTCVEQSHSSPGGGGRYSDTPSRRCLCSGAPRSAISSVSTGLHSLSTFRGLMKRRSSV
KCNQ1 inh = inhibitors of human KCNQ1 potassium channel; P51787; CHO-K1 KCNQ1, FluxOR thallium flux fluorescence; stronger effect = higher value; B-score at 10 µM; 310,000 compounds, 1.3% hits; AID 2642;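 active means compounds whose thallium flux B-score, printed positive for inhibition, exceeds three library SD while starting fluorescence stays within three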;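 further: channel opened by potassium depolarization with thallium stimulus after 20 min compound exposure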
KCNQ1 pot = potentiators or activators of human KCNQ1 potassium channel; P51787; CHO-K1 KCNQ1, thallium flux FluxOR fluorescence; stronger effect = higher value; B-score at 10 µM; 310,000 compounds, 0.35% hits; AID 2648;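 active means fluorescence ratio B-score, a plate-corrected score, at least three library SD, with initial intensity B-score within 5 SD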
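Schedule – 37 °C overnight plating, 90-min dark dye load, 20-min compound pretreatment · System – stable KCNQ1 CHO-K1 line · Probe or stimulus – thallium- and potassium-containing depolarizing buffer · Measured by – kinetic FluxOR fluorescence, 10 s baseline plus 110 s post-stimulus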
KCNQ1 block val = human KCNQ1 channel inhibition, validation assay; shares compounds with KCNQ1 inh; KCNQ1 cell line, FluxOR thallium flux fluorescence; inhibition, % at 10 µM; 1,600 compounds, 93% hits;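 active means primary screen active, with duplicate mean exceeding buffer control mean plus 3 SD of buffer wells, cut at about 28% in these data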;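 further: 0% = buffer control ratio and 100% = XE991 inhibitor control ratio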
CHO KCNQ1 ctr = counter-screen for KCNQ1 inhibitors: effect in parental CHO cells | 1,600 compounds, 21% hits | fluorescence ratio (Tl flux) at 10 µM | parental CHO-K1, FluxOR thallium flux fluorescence ratio; stronger effect = lower value; zero means no signal rise above baseline | shares compounds with KCNQ1 inh;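 active means mean of duplicate thallium-flux fluorescence ratios in parental host cells more than 5 SD below the buffer control mean, cut at about 0.38 in these data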;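 further: ratio is peak minus minimum fluorescence divided by baseline fluorescence; actives read low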
KCNQ1 APC inh = confirmation of human KCNQ1 potassium channel inhibitors by electrophysiology; shares compounds with KCNQ1 inh; 490 compounds, 20% hits; KCNQ1-CHO cells, automated patch clamp current; calls only at 10 µM; AID 624120;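 active means KCNQ1 current drop exceeding 3 SD of negative control wells, seen in both duplicate runs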;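 further: steady state current during a 2 s step from -80 to +40 mV; negative values mean current inhibition and positive values mean potentiation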
KCNQ2 spec = rat KCNQ2 inhibition in KCNQ1 inhibitor specificity screen; shares compounds with KCNQ1 inh; AID 651746; KCNQ2 cells, FluxOR thallium flux fluorescence; 1,600 compounds, 71% hits; inhibition, % at 10 µM;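 active means mean percent inhibition of the KCNQ2 thallium signal more than 5 SD above the buffer-only control wells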;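 further: KCNQ2 expressed in CHO cells; 0% = buffer control wells and 100% = XE-991 inhibitor control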
KCNQ1-KCNE1 inh = KCNQ1 inhibitor that also blocks human KCNQ1/KCNE1 channel; AID 652147; shares compounds with KCNQ1 inh; 1,600 compounds, 77% hits; inhibition, % at 10 µM; KCNQ1/KCNE1 cells, FluxOR thallium flux fluorescence;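 active means mean percent inhibition of duplicate wells above the buffer-only control mean plus 3 SD of those controls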;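 further: 0% = buffer only wells and 100% = XE-991 inhibitor control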
* = called active by the depositor; i = inactive; . = no result shown; + = active, no number. Hits are enriched below; roughly 3.8% of the tested compounds scored in any of these assays.

SMILES	hERG protect	Kir21 block	KCNK9 block	KCNK3 block	KCNQ1 inh	KCNQ1 pot	KCNQ1 block val	CHO KCNQ1 ctr	KCNQ2 spec	KCNQ1-KCNE1 inh	others
O=C(c1ccccc1)c1sc(N2CCCCCC2)nc1-c1ccccc1	-1.6	0.63	i	i	7*	i	124.0*	0.433	122.7%*	+	KCNQ1 APC inh=i
Cc1ccc(SC(CC(=O)c2ccc(F)cc2)C(=O)O)cc1 (configuration not stated)	-8.3	0.05	i	i	i	i	.	.	.	.
Fc1ccc(CSc2nnc(-c3cnccn3)n2Cc2ccco2)cc1	-4.7	-0.54	i	i	i	i	.	.	.	.
CC1(C)Cc2cccc(OCC(=O)NCCOc3ccccc3)c2O1	-11.4	-2.56	i	i	i	i	.	.	.	.
CCOc1ccc2oc(C(=O)OCC(=O)NC3CCCCC3)c(C)c2c1	.	.	.	i	.	.	.	.	.	.
O=C(NC(=S)NC(CO)Cc1ccccc1)c1ccc(F)cc1 (configuration not stated)	-2.9	-1.83	i	i	i	i	.	.	.	.
Clc1ccc(-c2nc(N3CCCCC3)nc3ccccc23)cc1	-6.8	1.46	i	i	8*	i	132.5*	0.436	85.0%*	197.0%*	KCNQ1 APC inh=+
Cc1ccc(NC(=O)CSc2nnc(C3CC3)n2C)cc1S(=O)(=O)N1CCCCC1	.	.	.	i	.	.	.	.	.	.
Cc1cccc(NC(=O)c2cc([N+](=O)[O-])ccc2NC2CCCCC2)c1	-2.9	-0.05	i	i	i	i	.	.	.	.
CCN1/C(=C/c2ccc3cc(C)ccc3[n+]2CC)Sc2ccccc21	-36.9	-15.3	i	i	17*	i	+	0.0355*	i	i
Nc1c(C(=O)c2ccccc2)oc2ccccc12	-7.5	2.45	i	i	i	i	.	.	.	.
CCN1CCN(CCNC(=O)c2ccc3nc(-c4cccc(C)c4)c(-c4cccc(C)c4)nc3c2)CC1	-32.0	-1.65	i	i	8*	i	76.0*	0.315*	91.3%*	162.5%*
CC(NC(=O)Nc1ccc(Br)cc1)C(C)(C)C (configuration not stated)	-10.7	-0.55	i	i	8*	i	60.0*	0.426	69.0%*	66.0%*
CS(=O)(=O)c1ncc(Cl)c(C(=O)Nc2ccc(OC(F)F)cc2)n1	-21.4	-5.34*	i	i	6*	i	74.0*	0.342*	i	118.0%*
O=C(Nc1ccc(C(=O)N2CCN(c3ccccc3)CC2)cc1)C1=CSCCO1	-6.8	0.11	i	i	i	i	.	.	.	.
c1ccc2c(c1)OCCOCCOCCOCCOCCOc1ccccc1OCCOCCOCCO2	-23.4	-7.66	i	i	8*	i	80.0*	0.496	64.3%*	60.5%*
CC(=O)Nc1cccc(-c2csc(Nc3cc(C)ccn3)n2)c1	-17.1	2.61	i	i	6*	i	70.0*	0.506	90.3%*	38.5%*
CC1CCN(C(=O)c2cc3nc(-c4ccccc4)cc(-c4ccccc4)n3n2)CC1	-14.5	-0.38	i	i	6*	i	112.5*	0.438	107.7%*	182.5%*	KCNQ1 APC inh=i
Cc1ccc(S(=O)(=O)c2c(N)n(Cc3ccco3)c3nc4ccccc4nc23)cc1	-12.8	-0.49	i	i	7*	i	99.0*	0.376*	74.0%*	165.5%*
Cn1c2c(c(=O)n(C)c1=O)C(C(F)(F)F)(C(F)(F)F)N=C(c1ccc(Cl)cc1)N2	-17.2	-1.65	i	i	7*	i	62.0*	0.527	i	i
O=C(Nc1ccc(N2CCCC2)c(Cl)c1)c1ccco1	-6.0	1.07	i	i	i	i	.	.	.	.
COCCN1CCN(C(=O)c2cc(COc3ccc(Cl)cc3OC)on2)CC1	-6.3	-0.53	i	i	i	i	.	.	.	.
O=C(COC(=O)c1cc(=O)[nH]c2ccccc12)Nc1nc(-c2ccc(F)cc2)cs1	.	.	.	i	.	.	.	.	.	.
CCOC(=O)C1=C(O)c2ccccc2C(=O)/C1=C\c1ccc(C)cc1	.	.	.	i	.	.	.	.	.	.
O=C(c1ccc(NC(=S)Nc2ccc(Cl)c(Cl)c2)cc1)N1CCCC1	-15.2	-0.88	i	i	9*	i	36.0*	0.499	i	i
SMILES	hERG protect	Kir21 block	KCNK9 block	KCNK3 block	KCNQ1 inh	KCNQ1 pot	KCNQ1 block val	CHO KCNQ1 ctr	KCNQ2 spec	KCNQ1-KCNE1 inh	others
COc1ccc(Cc2c(N)nc(C)nc2N)cc1	-14.3	0.18	i	i	i	i	.	.	.	.
CCOc1ccc(N(CC(=O)NC2CC3CCC2C3)S(=O)(=O)c2ccc(C)cc2)cc1 (configuration not stated)	-7.6	0.05	i	i	8*	i	99.5*	0.459	93.7%*	100.5%*	KCNQ1 APC inh=+
Cc1ccc(C)c(-c2cc(C(=O)Nc3nccs3)c3ccccc3n2)c1	-8.4	0.37	-7.85*	i	8*	i	88.0*	0.5	101.7%*	125.0%*	KCNQ1 APC inh=i
CCC(=O)N(Cc1ccco1)c1nc(C(=O)Nc2ccc(Cl)cc2)c(C)s1	-13.6	-0.29	i	i	9*	i	87.5*	0.454	63.3%*	111.0%*
CCCn1nc(NC(=O)c2cccs2)c2cc3cccc(C)c3nc21	-10.1	0.35	i	i	7*	i	157.5*	0.32*	i	+
Cn1c(=O)c2c(ncn2CC(=O)OCC(=O)Nc2ccc(F)cc2F)n(C)c1=O	.	.	.	i	.	.	.	.	.	.
O=C(c1cnn2c(-c3ccccc3)cc(-c3ccccc3)nc12)N1CCN(Cc2ccccc2)CC1	-12.6	0.02	i	i	7*	i	129.5*	0.311*	153.7%*	+
C[C@H]1CCC(=O)N([C@H](CSc2ccc(Br)cc2)Cc2ccccc2)CC1	.	.	.	i	.	.	.	.	.	.
O=C(NCCc1ccccc1)c1ccc2c(c1)OCCCO2	-3.6	-0.69	i	i	i	i	.	.	.	.
O=C(O)C1C=Cc2ccccc2N1C(=O)c1ccccc1 (configuration not stated) (tested in a mixture with another compound)	.	.	.	i	.	.	.	.	.	.
COC(=O)c1sc(-c2cccs2)cc1N	-2.7	0.36	i	i	i	i	.	.	.	.
